Source: PubChem BioAssay (The Scripps Research Institute Molecular Screening Center)
Sampled rows, rich in hits. Any-hit rate of the full collection: about 1.7%.
core dimer inh: HCV core protein dimerization inhibition | TR-FRET GST/Flag-core106 dimerization, 1536-well | inhibition, % at 5 µM | actives 0.33% (n = 300,000);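 active = inhibition above the mean of all tested compounds plus 3 SD, set per screening campaign, cut at about 45% in these data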
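Test system: GST/Flag-tagged HCV core106 proteins; Medium: KF-containing HEPES buffer, pH 7.45, DTT, CHAPS, BSA; Times: compound-protein-antibody incubation 4 h at 22.5 °C; Detection: TR-FRET 671 and 617 nm emission; Benchmarks: wells lacking GST-core106 and wells with excess unlabelled core106.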
ZTA DNA inh: counter-screen for EBNA-1 inhibitors: inhibitors of Epstein-Barr virus ZTA | AID 2234 | ZTA-DNA binding, fluorescence polarization | actives 0.15% (n = 320,000) | P03206 | inhibition, % at 11 µM; in the data active = inhibition above about 33%
Target sequence (P03206 whole entry, looked up): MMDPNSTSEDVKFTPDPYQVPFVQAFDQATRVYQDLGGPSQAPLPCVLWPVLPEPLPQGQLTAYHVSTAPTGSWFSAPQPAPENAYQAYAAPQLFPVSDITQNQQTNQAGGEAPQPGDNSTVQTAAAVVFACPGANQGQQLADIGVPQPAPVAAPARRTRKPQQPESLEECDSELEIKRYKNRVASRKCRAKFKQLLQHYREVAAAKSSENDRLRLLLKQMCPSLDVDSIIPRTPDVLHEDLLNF
EBNA-1 inh: blocks EBNA-1 binding to DNA | EBNA-1 DNA binding, fluorescence polarization | inhibition, % at 14.8 µM | actives 0.34% (n = 300,000) | AID 1950; in the data active = inhibition above about 28%
PP1 counter: blocks human PP1-alpha phosphatase, a PP5 counter-screen. P62136. actives 0.9% (n = 320,000). inhibition, % at 6.7 µM. purified PP1alpha, OMFP fluorescence. AID 2235;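 active = inhibition above the mean inhibition of all tested compounds plus 3 SD, computed separately for each screening campaign, cut at about 15% in these data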
Target sequence (P62136 whole entry, looked up): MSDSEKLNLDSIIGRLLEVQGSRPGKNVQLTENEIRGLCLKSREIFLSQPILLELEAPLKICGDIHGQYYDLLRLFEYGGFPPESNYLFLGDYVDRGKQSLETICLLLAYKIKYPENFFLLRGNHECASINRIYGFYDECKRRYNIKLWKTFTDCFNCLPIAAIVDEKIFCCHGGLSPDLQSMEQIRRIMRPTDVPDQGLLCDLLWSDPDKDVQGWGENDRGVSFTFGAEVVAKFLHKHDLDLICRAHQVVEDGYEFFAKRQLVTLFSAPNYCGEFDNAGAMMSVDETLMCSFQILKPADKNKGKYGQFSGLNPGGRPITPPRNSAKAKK
PP5 primary: PP5 (human) phosphatase inhibition; actives 0.18% (n = 320,000); P53041; purified PP5c, OMFP substrate fluorescence; inhibition, % at 6.7 µM;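 active = inhibition above the campaign's mean inhibition across all tested compounds plus 3 SD, cut at about 9.5% in these data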;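 also: 0% = DMSO only and 100% = 100 µM cantharidin control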
PP1 confirm: human PP1 phosphatase inhibition, confirmation; purified PP1alpha, OMFP substrate fluorescence; inhibition, % at 6.7 µM; shares compounds with PP1 counter; actives 52% (n = 1,900); AID 2358;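 active = mean PP1 inhibition above a set limit taken from the earlier primary screen, cut at about 15% in these data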
PP5 counter: inhibits human PP5 phosphatase in PP1 counter-screen | shares compounds with PP1 counter | purified PP5c, OMFP fluorescence | inhibition, % at 6.7 µM | actives 4% (n = 1,900) | AID 2360;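 active = mean PP5 inhibition over triplicate wells above about 9.5% taken from the earlier PP1 screen, limit read from the data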
* marks the source's active call; other numbers are inactive results; ! = repeats disagree.

What do the screens show for `CCc1ccc(C(=O)NNC(=O)C2CC(=O)N(c3ccc4c(c3)OCCO4)C2)cc1` (stereo not given)?
ZTA DNA inh: -2.2; PP1 counter: -1.7; PP5 primary: 1.7

How did COCCNS(=O)(=O)c1ccc(SC)cc1 do in these assays?
core dimer inh: -1.9; ZTA DNA inh: -12.5; EBNA-1 inh: 0.0; PP1 counter: -1.2; PP5 primary: 1.1

What do the screens show for `COc1ccc(NC(=O)CSc2nc(O)cc(=O)n2-c2ccccc2OC)cc1`?
core dimer inh: 8.6; ZTA DNA inh: 8.9; EBNA-1 inh: 10.8; PP1 counter: 21.2*; PP5 primary: 0.4; PP1 confirm: 0.7; PP5 counter: -2.8

How did NS(=O)(=O)c1ccc(N/N=C/c2cn(-c3ccccc3)nc2-c2cccs2)c([N+](=O)[O-])c1 do in these assays?
core dimer inh: 7.8; ZTA DNA inh: 4.2; EBNA-1 inh: 12.5; PP1 counter: 26.3*; PP5 primary: 0.9; PP1 confirm: 26.2*; PP5 counter: 0.4

What do the screens show for `CCOC(=O)c1c(C)[nH]c(C)c1C(=O)COC(=O)/C=C/c1cccc(F)c1`?
core dimer inh: 1.1; ZTA DNA inh: 1.5; EBNA-1 inh: 1.4; PP1 counter: -0.5; PP5 primary: 2.8

Results for Cc1cccc(NC(=O)C(=O)NNC(=O)c2ccc(C(C)(C)C)cc2)c1 ?
core dimer inh: -11.3; ZTA DNA inh: -23.6; EBNA-1 inh: -13.2; PP1 counter: 21.3*; PP5 primary: -2.5; PP1 confirm: 9.8; PP5 counter: -1.4

What do the screens show for `C=CCOC(=O)c1[nH]c2c(c1C)C(=O)CC(c1ccco1)C2` (stereo not given)?
core dimer inh: 27.6; ZTA DNA inh: 19.5; EBNA-1 inh: -12.0; PP1 counter: -1.4; PP5 primary: 3.4

How did COc1ccc(-n2c(SCC(=O)Nc3sc4c(c3C#N)CCCC4)nnc2-c2ccccc2OC)cc1 do in these assays?
core dimer inh: 36.2; ZTA DNA inh: -3.1; EBNA-1 inh: 6.8; PP1 counter: 17.8*; PP5 primary: 3.2; PP1 confirm: 4.3; PP5 counter: -0.7

How did CCOc1cc(C2C(C(C)=O)=C(O)C(=O)N2CCc2c[nH]c3ccccc23)ccc1O (stereo not given) do in these assays?
core dimer inh: -1.2; ZTA DNA inh: 3.8; EBNA-1 inh: 3.0; PP1 counter: 3.8; PP5 primary: 0.7

How did O=C(CN1CCN(c2ccc(O)cc2)CC1)Nc1ccc2c(c1)OCCCO2 do in these assays?
ZTA DNA inh: -14.0; PP1 counter: 0.0; PP5 primary: 2.9

How did CCCc1cc(C(=O)NC(C)C2CCCO2)cs1 (stereo not given) do in these assays?
core dimer inh: -6.8; ZTA DNA inh: -20.7; EBNA-1 inh: 13.6; PP1 counter: -0.3; PP5 primary: -0.9

What do the screens show for `Cc1c(NC(=S)N/N=C/c2ccc(N(C)C)cc2)c(=O)n(-c2ccccc2)n1C`?
core dimer inh: -11.6; ZTA DNA inh: 4.9; EBNA-1 inh: -8.7; PP1 counter: 0.0; PP5 primary: -0.2

Results for COC(=O)N/N=C/c1cc(C)n(-c2ccccc2)c1C ?
core dimer inh: 4.6; ZTA DNA inh: -7.3; EBNA-1 inh: -0.5; PP1 counter: -5.8; PP5 primary: 2.8

How did CCOc1cc(Br)cc(/C=N/NC(=O)c2cccnc2)c1O do in these assays?
core dimer inh: -1.8; ZTA DNA inh: -0.8; EBNA-1 inh: -2.8; PP1 counter: 22.4*; PP5 primary: 2.2; PP1 confirm: 18.6*; PP5 counter: -4.1

What do the screens show for `CC(Oc1cccc(Cl)c1)C(=O)Nc1nc(-c2ccccn2)cs1` (stereo not given)?
core dimer inh: 13.2; ZTA DNA inh: -6.5; EBNA-1 inh: -10.1; PP1 counter: 29.6*; PP5 primary: 7.1; PP1 confirm: 35.5*; PP5 counter: 2.1

What do the screens show for `Cc1nc2ccc(N)cc2s1`?
core dimer inh: -2.2; ZTA DNA inh: -18.8; EBNA-1 inh: 8.7; PP1 counter: -6.6; PP5 primary: 1.6

How did CCC1(c2ccccc2)NC(=O)N(CC(=O)Nc2cccnc2Cl)C1=O (stereo not given) do in these assays?
ZTA DNA inh: 9.1; PP1 counter: -1.5; PP5 primary: -0.7

Results for COCCNC(=O)CSc1nnc(-c2ccccc2F)n1Cc1ccccc1 ?
core dimer inh: 2.6; ZTA DNA inh: 14.1; EBNA-1 inh: 0.1; PP1 counter: 7.7; PP5 primary: 2.5

Results for O=C(COc1ccc(F)cc1Cl)Nc1nc(-c2ccccn2)cs1 ?
core dimer inh: -1.1; ZTA DNA inh: -1.2; EBNA-1 inh: -8.8; PP1 counter: 42.4*; PP5 primary: 1.3; PP1 confirm: 42.5*; PP5 counter: -2.1

How did COc1ccc(OC)c(S(=O)(=O)NC(N)=NCCc2ccccc2OC)c1 do in these assays?
core dimer inh: 5.3; ZTA DNA inh: 4.1; EBNA-1 inh: -4.5; PP1 counter: -2.4; PP5 primary: 2.5

Results for O=C(Nc1ccccc1)c1ccc2nc(-c3ccco3)c(-c3ccco3)nc2c1 ?
core dimer inh: 75.2*; ZTA DNA inh: -27.3; EBNA-1 inh: -0.1; PP1 counter: 21.3*; PP5 primary: 4.8; PP1 confirm: 6.5; PP5 counter: -0.7

What do the screens show for `Cc1ccc(-n2c(O)c(/C=N/Nc3ccc(S(=O)(=O)N4CCOCC4)cc3[N+](=O)[O-])c3ccccc3c2=O)c(C)c1`?
core dimer inh: 16.1; ZTA DNA inh: -8.8; EBNA-1 inh: -2.3; PP1 counter: 17.6*; PP5 primary: 1.9; PP1 confirm: 17.6*; PP5 counter: 5.0

What do the screens show for `CC(=O)Nc1sc2c(c1C(N)=O)CCCC2`?
core dimer inh: -1.5; ZTA DNA inh: 0.5; EBNA-1 inh: -4.9; PP1 counter: -0.1; PP5 primary: 4.2

How did CCOC(=O)Cn1c(=NC(=O)c2sc3ccccc3c2Cl)sc2cc(S(N)(=O)=O)ccc21 do in these assays?
core dimer inh: 41.5; ZTA DNA inh: 11.6; EBNA-1 inh: 16.9; PP1 counter: 30.4*; PP5 primary: -0.3; PP1 confirm: 31.5*; PP5 counter: -3.0

What do the screens show for `CC1Cc2ccccc2N1Cc1cc(=O)n2ccsc2n1` (stereo not given)?
core dimer inh: 68.0*; ZTA DNA inh: 20.7; EBNA-1 inh: -13.6; PP1 counter: 21.9*; PP5 primary: -3.6; PP1 confirm: 19.3*; PP5 counter: -1.5

What do the screens show for `CSCCC(NC(=O)c1ccco1)C(=O)NCC1CCCO1` (stereo not given)?
ZTA DNA inh: -2.0; PP1 counter: 1.8; PP5 primary: 2.0

How did O=C(O)C(Cc1c[nH]c2ccccc12)NS(=O)(=O)c1ccc(Cl)cc1 (stereo not given) do in these assays?
core dimer inh: 5.5; ZTA DNA inh: 8.4; EBNA-1 inh: 6.3; PP1 counter: -3.2; PP5 primary: -2.7

What do the screens show for `O=c1[nH]c(C2CCN(S(=O)(=O)c3cccc([N+](=O)[O-])c3)CC2)nc2c1nnn2Cc1ccccc1`?
core dimer inh: 15.8; ZTA DNA inh: -4.4; EBNA-1 inh: 4.0; PP1 counter: 2.6; PP5 primary: 2.5
